In assay [1] the target is T1, Thromboxane-A synthase (Rattus norvegicus) (UniProt P49430).
T1 sequence (whole entry): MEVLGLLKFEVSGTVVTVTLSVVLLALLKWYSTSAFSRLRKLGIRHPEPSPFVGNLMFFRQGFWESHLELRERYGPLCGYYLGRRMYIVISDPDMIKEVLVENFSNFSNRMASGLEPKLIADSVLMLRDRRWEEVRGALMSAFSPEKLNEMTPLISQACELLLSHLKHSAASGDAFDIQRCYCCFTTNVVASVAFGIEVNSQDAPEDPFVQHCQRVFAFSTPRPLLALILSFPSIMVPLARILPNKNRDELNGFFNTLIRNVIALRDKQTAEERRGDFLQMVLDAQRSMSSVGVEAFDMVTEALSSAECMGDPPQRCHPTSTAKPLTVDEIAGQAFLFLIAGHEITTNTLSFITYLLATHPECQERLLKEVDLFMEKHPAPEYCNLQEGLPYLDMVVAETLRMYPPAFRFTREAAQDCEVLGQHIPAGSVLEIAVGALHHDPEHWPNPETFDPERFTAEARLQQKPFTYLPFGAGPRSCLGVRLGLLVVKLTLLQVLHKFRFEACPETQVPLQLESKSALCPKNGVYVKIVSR
The assay can be described thus: Inhibitory activity for thromboxane synthetase determined by TXB2 levels in platelets from spontaneously hypertensive rats. Further details: concentration or dose not given beside the values. The settings on record: concentration not given here. Put shortly: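 Washed SHR platelets in oxygenated Krebs phosphate buffer, pH 7.4, 4.5-6.0 × 10^4/μL, incubated with vehicle or drug for 10 min at 37 °C. Stopped with ice and citric acid. Supernatant TXB2 measured by RIA; TXB2 in boiled controls subtracted; % inhibition calculated. IC50 read graphically from % inhibition vs log concentration; single-point screen at 10^-4 M.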

In assay [2] the test system is Rattus norvegicus. The experiment in a line: Antihypertensive activity in spontaneously hypertensive rats at 100 mg/kg po/day for 2 days. Type of assay: functional, organism-based. The arrangement: dose 100 mg/kg. Put shortly:
(§1)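 Male 16-week-old Okamoto SHR (mean arterial pressure about 170 mmHg), 1-3 rats per compound. Given by gavage in 2% preboiled starch (50 mg/mL), 100 mg/kg or less, with 0.9% NaCl load (25 mL/kg). Second dose without saline 24 h later. Mean arterial pressure measured 28 h after first dose. Active if ≤116 mmHg in one rat or mean ≤122 mmHg in two.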

In assay [3] the test system is Rattus norvegicus. The assay can be described thus: Antihypertensive activity in spontaneously hypertensive rats tested at 100 mg/kg po/day for 2 days. It is filed as functional, organism-based. Further details: dose 100 mg/kg. Put shortly:
as §1

The source made the active and inactive calls.

Turning to `Cc1nccn1CCCNC(=O)c1ccc(C(F)(F)F)cc1`, the inhibition in assay [1] worked out at 36%. The result in the assay on Rattus norvegicus [2] was Active.
On the same counts, the results for `O=C(NCCCn1ccnc1)c1ccc(Br)cc1` are 85% and “Active”.
The matching figures for `Cc1nccn1CCCNC(=O)c1ccc(Cl)cc1`: 0% and “Active”.
With `O=C(NCCCCn1ccnc1)c1ccc(Br)cc1`, the inhibition in assay [1] turned out to be 87%. Further, the result in the assay with Rattus norvegicus [2] was Active.
On the same counts, the results for `O=C(NCCCn1ccnc1)c1ccc(C(F)(F)F)cc1` are 93% and “Active”.
On the same counts, the results for `Cc1cn(CCCNC(=O)c2ccc(Br)cc2)cn1` are 80% and “Active”.
In the case of `O=C(Cc1cccc(Cl)c1)NCCCn1ccnc1`, the inhibition in assay [1] stood at 75%. Besides, the result with Rattus norvegicus [2] was Active.
`CN(C)c1ccc(C(=O)NCCCn2cncn2)cc1` came in with an inhibition in assay [1] of 64%. For the same compound, the result in the assay on Rattus norvegicus [2] was Active.
`O=C(NCCCn1cncn1)c1cccc(Cl)c1` yielded an inhibition in assay [1] of 86%. For the same compound, the outcome with Rattus norvegicus [3] was inactive.
Consider `O=C(NCCCn1cnc(-c2ccccc2)c1)c1ccc(Cl)cc1`, for which, in assay [1], the inhibition was determined as 69%. Also, the result with Rattus norvegicus [2] was Active.
For `Cc1ccc(C(=O)NCCCn2ccnc2)cc1`, the inhibition in assay [1] was determined as 83%. Moreover, the result with Rattus norvegicus [3] was inactive.
On the same counts, the results for `COc1ccc(C(=O)NCCCn2ccnc2)cc1` are 89% and “inactive”.
The matching figures for `O=C(O)c1ccccc1C(=O)NCCCn1cncn1`: 23% and “inactive”.
The compound `Nc1ccc(Cl)cc1C(=O)NCCCn1ccnc1` had an inhibition in assay [1] of 96%. Also, the outcome in the assay with Rattus norvegicus [2] was Active.
The matching figures for `O=C(NCCCn1cncn1)c1ccccc1`: 77% and “Active”.
The matching figures for `O=C(NCCCn1ccnc1)c1cccc(Br)c1`: 91% and “Active”.
The compound `O=C(NCCCCn1cncn1)c1ccc(Cl)cc1` registered an inhibition in assay [1] of 52%. The result with Rattus norvegicus [3] was inactive.
As to `CCCCOc1ccc(C(=O)NCCCn2cncn2)cc1`, the inhibition in assay [1] stood at 71%. The result in the assay on Rattus norvegicus [3] was inactive.
The matching figures for `CC(CNC(=O)c1ccc(Cl)c(Cl)c1)Cn1ccnc1` (configuration not stated): 86% and “inactive”.
On the same counts, the results for `O=C(NCCCCn1ccnc1)c1ccccc1` are 91% and “inactive”.
The matching figures for `O=C(Cc1cccc(Cl)c1)NCCCn1cncn1`: 0% and “inactive”.
Take `O=C(COc1ccc(Cl)cc1)NCCCn1ccnc1`: the inhibition in assay [1] was found to be 85%. Moreover, the result in the assay with Rattus norvegicus [3] was inactive.
On the same counts, the results for `O=C(NCCCn1ccnc1)c1ccccc1F` are 84% and “inactive”.
With `C=CCNc1ccc(Cl)cc1C(=O)NCCCn1ccnc1`, the inhibition in assay [1] was 95%. The result with Rattus norvegicus [2] was Active.
On the same counts, the results for `Nc1ccccc1C(=O)NCCCn1ccnc1` are 89% and “Active”.
On to `CNc1ccccc1C(=O)NCCCn1ccnc1`, for which the inhibition in assay [1] is 57%. For the same compound, the result in the assay with Rattus norvegicus [3] was inactive.
Consider `Cc1ccc(CC(=O)NCCCn2ccnc2)cc1`, for which the inhibition in assay [1] was found to be 58%. The result with Rattus norvegicus [2] was Active.
With `O=C(NC/C=C/Cn1ccnc1)c1ccc(Cl)cc1` (stereo in doubt; 51), the inhibition in assay [1] was determined as 100%. Besides, the outcome with Rattus norvegicus [3] was inactive.
On the same counts, the results for `O=C(NCCCn1cncn1)c1ccc(Br)cc1` are 40% and “inactive”.
On the same counts, the results for `O=C(NCCCCCn1cncn1)c1ccc(Cl)cc1` are 79% and “inactive”.
The matching figures for `O=C(CCc1ccccc1)NCCCn1ccnc1`: 64% and “inactive”.
On to `O=C(O)c1ccccc1C(=O)NCCCn1ccnc1`, for which, in assay [1], the inhibition amounted to 82%. For the same compound, the result in the assay on Rattus norvegicus [3] was inactive.
For the compound `Cc1cn(CCCNC(=O)c2cccc(Cl)c2)cn1`, the inhibition in assay [1] came out at 84%. Further, the result in the assay on Rattus norvegicus [2] was Active.
`O=C(NCCCn1ccnc1)c1ccc(C(=O)c2ccccc2)cc1` displayed an inhibition in assay [1] of 100%. Besides, the outcome with Rattus norvegicus [3] was inactive.
The matching figures for `O=C(NCCCn1cncn1)c1ccc(C(=O)c2ccccc2)cc1`: 65% and “inactive”.
The matching figures for `O=C(NCCCn1ccnc1)c1ccccc1`: 96% and “inactive”.
`COc1cc(C(=O)NCCCn2ccnc2)cc(OC)c1OC` yielded an inhibition in assay [1] of 100%. The result in the assay on Rattus norvegicus [3] was inactive.
The matching figures for `CC(C)(C)c1ccc(C(=O)NCCCn2cncn2)cc1`: 86% and “inactive”.
On the same counts, the results for `CS(=O)(=O)c1ccc(C(=O)NCCCn2ccnc2)cc1` are 80% and “inactive”.
The matching figures for `O=C(NCCCn1cncn1)c1ccc(F)cc1`: 67% and “inactive”.
Turning to `O=C(NCCCn1cncn1)c1cccc([N+](=O)[O-])c1`, in assay [1], the inhibition came out at 72%. The outcome with Rattus norvegicus [3] was inactive.
On the same counts, the results for `Cc1nccn1CCCNC(=O)c1cccc(Br)c1` are 64% and “inactive”.
On the same counts, the results for `Cc1cn(CCCNC(=O)c2cccc(Br)c2)cn1` are 93% and “inactive”.
On the same counts, the results for `O=C(NCCCn1ccnc1)C1CC1c1ccccc1` (configuration not stated) are 100% and “inactive”.
Regarding `O=C(/C=C/c1ccc(Cl)cc1)NCCCn1cncn1`, in assay [1], the inhibition was determined as 47%. Besides, the outcome with Rattus norvegicus [3] was inactive.
The matching figures for `O=C(NC/C=C/Cn1ccnc1)c1ccc(Cl)cc1` (stereo in doubt; 52): 91% and “inactive”.
On the same counts, the results for `O=C(NCCCn1cncn1)c1cccc(F)c1` are 82% and “inactive”.
`O=C(NC/C=C/Cn1ccnc1)c1ccc(C(F)(F)F)cc1` (stereo in doubt; 53): the inhibition in assay [1] was found to be 93%. Besides, in the assay on Rattus norvegicus [3], the result was inactive.
In assay [1], `CC(CCNC(=O)c1ccc(C(F)(F)F)cc1)n1ccnc1` (configuration not stated) gave an inhibition of 94%. Moreover, the result with Rattus norvegicus [3] was inactive.
On the same counts, the results for `Cc1nccn1CCCNC(=O)c1cccc(C(F)(F)F)c1` are 75% and “inactive”.
The matching figures for `O=C(Cc1ccc(F)cc1)NCCCn1ccnc1`: 33% and “inactive”.
On the same counts, the results for `CCNc1ccccc1C(=O)NCCCn1ccnc1` are 86% and “inactive”.
As for `O=C(COc1ccccc1)NCCCn1ccnc1`, in assay [1], the inhibition is 86%. Besides, the outcome in the assay with Rattus norvegicus [3] was inactive.
The matching figures for `O=C(NCCCCCn1cncn1)c1ccc(Br)cc1`: 81% and “inactive”.
In the case of `O=C(NCCCn1cncn1)c1ccccc1F`, in assay [1], the inhibition was 25%. Further, the result in the assay with Rattus norvegicus [3] was inactive.
In assay [1], `O=C(NCCCn1ccnc1)c1ccccc1Br` gave an inhibition of 50%. The result with Rattus norvegicus [3] was inactive.
The matching figures for `CC(CCNC(=O)c1cccc(Cl)c1)n1ccnc1` (configuration not stated): 93% and “inactive”.
Compound `CC(=O)c1ccc(C(=O)NCCCn2ccnc2)cc1` had an inhibition in assay [1] of 90%. The result in the assay on Rattus norvegicus [3] was inactive.
On the same counts, the results for `O=C(NCCCn1cncn1)c1cccc(Br)c1` are 85% and “inactive”.
As to `O=C(NCCn1ccnc1)c1ccc(Cl)c(Cl)c1`, in assay [1], the inhibition is 59%. Further, the outcome in the assay on Rattus norvegicus [3] was inactive.
Compound `CC(CCNC(=O)c1ccc(Br)cc1)n1ccnc1` (configuration not stated) displayed an inhibition in assay [1] of 91%. Moreover, the result in the assay with Rattus norvegicus [3] was inactive.
The compound `O=C(NCCCn1cncn1)c1cccc(C(F)(F)F)c1` came in with an inhibition in assay [1] of 71%. For the same compound, the result with Rattus norvegicus [3] was inactive.
`Cc1nccn1CCCNC(=O)c1cccc(Cl)c1` had an inhibition in assay [1] of 59%. For the same compound, the result in the assay on Rattus norvegicus [3] was inactive.
On the same counts, the results for `O=C(NCCCn1ccnc1)C(=O)c1ccccc1` are 80% and “inactive”.
The matching figures for `CCCCOc1ccc(C(=O)NCCCn2ccnc2)cc1`: 75% and “inactive”.
In assay [1], `O=C(NCCCn1ccnc1)c1cccc(F)c1` registered an inhibition of 96%. In addition, the result with Rattus norvegicus [3] was inactive.

For orientation: inhibition means the percentage by which the read-out fell short of the control.

The values are drawn from ChEMBL document CHEMBL1123157, “Thromboxane synthetase inhibitors and antihypertensive agents. 1. N-[(1H-imidazol-1-yl)alkyl]aryl amides and N-[(1H-1,2,4-triazol-1-yl)alkyl]aryl amides” (J Med Chem, 1986).
